Calls of active or inactive are those of the source. The calls are words filed in the database; no cut-off is given here.
Assays:
ES2 [1] = test: Antiinvasive activity against human ES2 cells in matrigel-coated transwell chamber after 8 hrs by Crystal violet staining-based microscopy; format: functional, cell-based
Summary of the method: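 Invasion assessed in Matrigel-coated Transwell chambers; ES-2 cells allowed to invade the Matrigel and reach the other side of the membrane over 8 h; graded doses tested.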

[2] = Cytotoxicity against human ES2 cells after 24 hrs by MTT assay; format: functional; conditions: ES-2, 24 h
[3] = molecular target: 72 kDa type IV collagenase (Homo sapiens, UniProt P08253); test: Inhibition of recombinant MMP2 (unknown origin) using […] as substrate incubated for 5 mins prior to substrate addition measured after 60 mins by UV-Vis spectrophotometry
Aorta = test: Antiangiogenic activity against Sprague-Dawley rat aortic rings assessed as inhibition of new microvessel growth at 100 ug/ml after 6 days; format: functional, tissue-based
Summary of the method: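 Rat aortic rings embedded on Matrigel; microvessel outgrowth from the ring scored and expressed as inhibition rate versus control; mean with SD from three independent experiments.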

Aminopeptidase N [4] = molecular target: T1, Aminopeptidase N (Sus scrofa, UniProt P15145); test: Inhibition of pig kidney APN using L-Leu-p-nitroanilide as substrate incubated for 5 mins prior to substrate addition measured after 30 mins by UV-Vis spectrophotometry
T1 sequence (P15145 whole entry): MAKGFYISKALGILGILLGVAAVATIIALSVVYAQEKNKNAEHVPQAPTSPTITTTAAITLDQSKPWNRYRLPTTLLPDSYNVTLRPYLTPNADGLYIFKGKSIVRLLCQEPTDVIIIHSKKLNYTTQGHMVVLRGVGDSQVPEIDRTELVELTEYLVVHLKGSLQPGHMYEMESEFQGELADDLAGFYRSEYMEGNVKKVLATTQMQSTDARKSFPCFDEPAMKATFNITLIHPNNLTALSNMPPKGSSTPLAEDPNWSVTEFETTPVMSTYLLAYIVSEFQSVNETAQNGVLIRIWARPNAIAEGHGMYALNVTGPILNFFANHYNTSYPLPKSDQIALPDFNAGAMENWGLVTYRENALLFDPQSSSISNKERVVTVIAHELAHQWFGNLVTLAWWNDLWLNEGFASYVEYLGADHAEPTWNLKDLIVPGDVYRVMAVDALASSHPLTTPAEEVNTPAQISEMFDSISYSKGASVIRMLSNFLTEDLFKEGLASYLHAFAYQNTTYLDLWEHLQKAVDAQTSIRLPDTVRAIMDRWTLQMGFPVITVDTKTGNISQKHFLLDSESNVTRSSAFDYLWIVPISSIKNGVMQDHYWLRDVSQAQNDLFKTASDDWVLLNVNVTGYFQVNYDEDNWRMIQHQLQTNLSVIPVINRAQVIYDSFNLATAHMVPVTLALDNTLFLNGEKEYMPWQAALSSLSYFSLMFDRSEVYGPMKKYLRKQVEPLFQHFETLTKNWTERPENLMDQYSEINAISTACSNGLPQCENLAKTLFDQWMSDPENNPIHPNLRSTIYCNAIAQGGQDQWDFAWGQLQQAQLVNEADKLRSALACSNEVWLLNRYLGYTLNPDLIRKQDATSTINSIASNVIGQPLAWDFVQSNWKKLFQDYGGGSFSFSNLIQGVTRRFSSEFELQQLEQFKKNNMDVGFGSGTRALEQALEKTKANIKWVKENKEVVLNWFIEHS

Aminopeptidase N [5] = molecular target: T2, Aminopeptidase N (Homo sapiens, UniProt P15144); test: Ratio of betastatin IC50 to compound IC50 for APN in human ES-2 cells; format: cell-based
Aminopeptidase N [6] = molecular target: T2, Aminopeptidase N; test: Inhibition of APN in human ES-2 cells using L-Leu-p-nitroanilide as substrate incubated for 5 mins prior to substrate addition measured after 1 hr by UV-Vis spectrophotometry; format: cell-based
HUVEC [7] = test: Antiangiogenic activity in HUVEC assessed as inhibition of tube formation at 100 ug/ml after 8 hrs by microscopic analysis; format: functional, cell-based; conditions: Homo sapiens
Summary of the method: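 HUVECs plated on Matrigel to form capillary tube-like structures; tubular structure formation scored as inhibition rate versus untreated control; mean with SD from three independent experiments.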

HUVEC [8] = test: Acute cytotoxicity against HUVEC at 100 ug/ml after 8 hrs by microscopic analysis; format: cell-based; conditions: human
Summary of the method: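 Acute cytotoxicity judged by microscopic inspection of treated samples during the assay period on Matrigel.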

ES2 [9] = test: Antimigratory activity against human ES2 cells in transwell chamber at 100 ug/ml after 3 hrs by Crystal violet staining-based microscopy; format: functional, cell-based
Summary of the method: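 ES-2 cells placed in Transwell chambers with 8 µm micropore membranes, no Matrigel coating; cells crossing the membrane counted as migration rate relative to control; mean with SD from three independent experiments.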

T2 sequence (P15144 whole entry): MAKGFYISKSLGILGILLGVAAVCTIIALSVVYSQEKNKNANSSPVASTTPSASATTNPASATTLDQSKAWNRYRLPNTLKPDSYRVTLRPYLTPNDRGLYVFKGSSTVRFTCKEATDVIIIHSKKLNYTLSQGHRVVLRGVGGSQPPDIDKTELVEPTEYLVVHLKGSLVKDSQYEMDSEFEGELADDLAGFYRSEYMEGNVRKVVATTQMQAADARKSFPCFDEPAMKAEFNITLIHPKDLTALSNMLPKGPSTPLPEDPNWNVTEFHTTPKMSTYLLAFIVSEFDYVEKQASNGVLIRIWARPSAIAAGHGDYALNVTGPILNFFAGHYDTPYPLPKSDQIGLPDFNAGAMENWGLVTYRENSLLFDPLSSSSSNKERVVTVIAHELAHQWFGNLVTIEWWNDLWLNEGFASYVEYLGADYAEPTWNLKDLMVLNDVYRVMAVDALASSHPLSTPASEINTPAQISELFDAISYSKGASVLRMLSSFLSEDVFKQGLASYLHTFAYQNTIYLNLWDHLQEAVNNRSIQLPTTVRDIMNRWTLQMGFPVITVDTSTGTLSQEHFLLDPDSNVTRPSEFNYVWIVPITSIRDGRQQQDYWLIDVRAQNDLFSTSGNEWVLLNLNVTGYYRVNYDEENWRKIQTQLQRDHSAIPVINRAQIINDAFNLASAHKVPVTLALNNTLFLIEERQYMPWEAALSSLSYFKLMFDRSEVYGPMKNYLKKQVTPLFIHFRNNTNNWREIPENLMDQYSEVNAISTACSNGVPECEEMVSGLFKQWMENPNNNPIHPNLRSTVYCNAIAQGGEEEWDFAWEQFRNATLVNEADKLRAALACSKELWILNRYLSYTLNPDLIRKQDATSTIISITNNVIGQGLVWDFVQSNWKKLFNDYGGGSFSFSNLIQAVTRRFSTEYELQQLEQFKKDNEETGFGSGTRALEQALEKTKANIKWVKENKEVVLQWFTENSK
Chain of 72 kDa type IV collagenase (P08253 whole entry): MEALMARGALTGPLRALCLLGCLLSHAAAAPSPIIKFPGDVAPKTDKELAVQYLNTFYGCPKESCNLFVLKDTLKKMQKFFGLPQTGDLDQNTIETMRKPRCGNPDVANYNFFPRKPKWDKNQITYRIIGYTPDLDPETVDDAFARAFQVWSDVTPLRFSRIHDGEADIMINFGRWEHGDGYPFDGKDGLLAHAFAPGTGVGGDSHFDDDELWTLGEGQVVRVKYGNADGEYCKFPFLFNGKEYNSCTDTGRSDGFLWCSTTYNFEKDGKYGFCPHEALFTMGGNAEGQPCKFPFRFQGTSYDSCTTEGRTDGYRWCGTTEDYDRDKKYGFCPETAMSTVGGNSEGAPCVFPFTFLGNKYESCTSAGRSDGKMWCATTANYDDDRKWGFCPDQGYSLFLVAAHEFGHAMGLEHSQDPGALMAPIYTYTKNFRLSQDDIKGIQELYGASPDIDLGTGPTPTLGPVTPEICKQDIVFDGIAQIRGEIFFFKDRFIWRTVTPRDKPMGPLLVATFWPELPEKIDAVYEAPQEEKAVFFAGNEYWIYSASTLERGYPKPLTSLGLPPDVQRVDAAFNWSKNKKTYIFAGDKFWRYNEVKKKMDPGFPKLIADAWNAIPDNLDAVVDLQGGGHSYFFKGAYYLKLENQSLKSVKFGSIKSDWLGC

With `CC(C)C[C@H](NC(=O)NCc1ccccc1)C(=O)NO` the Activity (ES2 [1]) was “Dose-dependent effect”, the GI50 [2] was > 1000 µM and the IC50 [3] was > 500 µM. The Activity (Aorta) was “Active”, the IC50 (Aminopeptidase N [4]) was 0.85 µM and the Ratio IC50 (Aminopeptidase N [5]) was 10. The IC50 (Aminopeptidase N [6]) was 3 µM, the Activity (HUVEC [7]) was “Active” and the Activity (HUVEC [8]) was “Non-toxic”. For the same compound, the Activity (ES2 [9]) was “inactive”.

With `CC(C)C[C@H](NC(=O)[C@@H](O)[C@H](N)Cc1ccccc1)C(=O)O` [UBENIMEX] the Activity (ES2 [1]) was “Dose-dependent effect”, the GI50 [2] was 350 µM and the Activity (Aorta) was “Active”. For the same compound, the Activity (HUVEC [7]) was “Active”, the Activity (HUVEC [8]) was “Non-toxic” and the Activity (ES2 [9]) was “inactive”.

From ChEMBL document CHEMBL2390954, “Discovery of a synthetic Aminopeptidase N inhibitor LB-4b as a potential anticancer agent” (Bioorg Med Chem Lett, 2013)
